Test results published in ChEMBL document CHEMBL4622996, “Discovery of Vixotrigine: A Novel Use-Dependent Sodium Channel Blocker for the Treatment of Trigeminal Neuralgia” (ACS Med Chem Lett, 2020).

Legend:
[1] = molecular target: Voltage-gated inwardly rectifying potassium channel KCNH2 (Homo sapiens, UniProt Q12809); assay: Inhibition of human ERG
[2] = molecular target: T1, Broad substrate specificity ATP-binding cassette transporter ABCG2 (Homo sapiens, UniProt Q9UNQ0); assay: Inhibition of BCRP (unknown origin)
T1 sequence (Q9UNQ0 whole entry): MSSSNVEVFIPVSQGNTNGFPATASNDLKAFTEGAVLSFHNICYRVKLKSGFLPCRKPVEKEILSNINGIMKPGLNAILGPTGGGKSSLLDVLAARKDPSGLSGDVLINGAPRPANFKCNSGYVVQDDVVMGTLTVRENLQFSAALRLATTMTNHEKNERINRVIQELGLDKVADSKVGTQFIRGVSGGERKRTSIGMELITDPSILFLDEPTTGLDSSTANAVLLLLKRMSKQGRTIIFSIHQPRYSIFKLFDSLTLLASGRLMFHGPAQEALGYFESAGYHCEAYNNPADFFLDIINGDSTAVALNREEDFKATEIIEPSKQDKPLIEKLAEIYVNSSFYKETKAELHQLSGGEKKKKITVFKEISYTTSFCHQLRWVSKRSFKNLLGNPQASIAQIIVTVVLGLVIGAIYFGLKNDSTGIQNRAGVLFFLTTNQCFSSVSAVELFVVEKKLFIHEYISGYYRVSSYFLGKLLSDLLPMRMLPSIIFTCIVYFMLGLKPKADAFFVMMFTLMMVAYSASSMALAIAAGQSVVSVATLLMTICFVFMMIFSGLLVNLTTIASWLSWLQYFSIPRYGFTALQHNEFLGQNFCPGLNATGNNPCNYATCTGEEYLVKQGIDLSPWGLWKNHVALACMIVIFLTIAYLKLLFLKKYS

[3] = Cmax in monkey at 3 mg/kg, po; assay type: ADME, organism-based, Macaca mulatta; design: dose 3 mg/kg, route oral; settings: rhesus monkey, in vivo
Cytochrome P450 2C9 = Cytochrome P450 2C9 (Homo sapiens, UniProt P11712); assay: Inhibition of CYP2C9 (unknown origin); assay type: ADME
Sequence of Cytochrome P450 2C9 (P11712 whole entry): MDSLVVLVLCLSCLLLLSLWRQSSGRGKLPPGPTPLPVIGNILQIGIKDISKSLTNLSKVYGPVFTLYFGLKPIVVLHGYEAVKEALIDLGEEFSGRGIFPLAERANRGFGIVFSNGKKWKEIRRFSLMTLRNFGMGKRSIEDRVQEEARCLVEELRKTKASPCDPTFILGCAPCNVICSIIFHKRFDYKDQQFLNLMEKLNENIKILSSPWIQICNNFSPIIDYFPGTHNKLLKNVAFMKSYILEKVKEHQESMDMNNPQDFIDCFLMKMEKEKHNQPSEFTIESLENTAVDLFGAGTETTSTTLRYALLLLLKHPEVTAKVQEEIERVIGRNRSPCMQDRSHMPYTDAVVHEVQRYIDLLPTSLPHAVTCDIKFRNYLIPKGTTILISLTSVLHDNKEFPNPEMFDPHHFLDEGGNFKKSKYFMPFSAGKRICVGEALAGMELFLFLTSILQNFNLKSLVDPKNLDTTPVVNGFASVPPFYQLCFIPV

[4] = molecular target: ATP-dependent translocase ABCB1 (Homo sapiens, UniProt P08183); assay: Inhibition of P-glycoprotein (unknown origin) upto 100 uM
Sequence of ATP-dependent translocase ABCB1 (P08183 whole entry): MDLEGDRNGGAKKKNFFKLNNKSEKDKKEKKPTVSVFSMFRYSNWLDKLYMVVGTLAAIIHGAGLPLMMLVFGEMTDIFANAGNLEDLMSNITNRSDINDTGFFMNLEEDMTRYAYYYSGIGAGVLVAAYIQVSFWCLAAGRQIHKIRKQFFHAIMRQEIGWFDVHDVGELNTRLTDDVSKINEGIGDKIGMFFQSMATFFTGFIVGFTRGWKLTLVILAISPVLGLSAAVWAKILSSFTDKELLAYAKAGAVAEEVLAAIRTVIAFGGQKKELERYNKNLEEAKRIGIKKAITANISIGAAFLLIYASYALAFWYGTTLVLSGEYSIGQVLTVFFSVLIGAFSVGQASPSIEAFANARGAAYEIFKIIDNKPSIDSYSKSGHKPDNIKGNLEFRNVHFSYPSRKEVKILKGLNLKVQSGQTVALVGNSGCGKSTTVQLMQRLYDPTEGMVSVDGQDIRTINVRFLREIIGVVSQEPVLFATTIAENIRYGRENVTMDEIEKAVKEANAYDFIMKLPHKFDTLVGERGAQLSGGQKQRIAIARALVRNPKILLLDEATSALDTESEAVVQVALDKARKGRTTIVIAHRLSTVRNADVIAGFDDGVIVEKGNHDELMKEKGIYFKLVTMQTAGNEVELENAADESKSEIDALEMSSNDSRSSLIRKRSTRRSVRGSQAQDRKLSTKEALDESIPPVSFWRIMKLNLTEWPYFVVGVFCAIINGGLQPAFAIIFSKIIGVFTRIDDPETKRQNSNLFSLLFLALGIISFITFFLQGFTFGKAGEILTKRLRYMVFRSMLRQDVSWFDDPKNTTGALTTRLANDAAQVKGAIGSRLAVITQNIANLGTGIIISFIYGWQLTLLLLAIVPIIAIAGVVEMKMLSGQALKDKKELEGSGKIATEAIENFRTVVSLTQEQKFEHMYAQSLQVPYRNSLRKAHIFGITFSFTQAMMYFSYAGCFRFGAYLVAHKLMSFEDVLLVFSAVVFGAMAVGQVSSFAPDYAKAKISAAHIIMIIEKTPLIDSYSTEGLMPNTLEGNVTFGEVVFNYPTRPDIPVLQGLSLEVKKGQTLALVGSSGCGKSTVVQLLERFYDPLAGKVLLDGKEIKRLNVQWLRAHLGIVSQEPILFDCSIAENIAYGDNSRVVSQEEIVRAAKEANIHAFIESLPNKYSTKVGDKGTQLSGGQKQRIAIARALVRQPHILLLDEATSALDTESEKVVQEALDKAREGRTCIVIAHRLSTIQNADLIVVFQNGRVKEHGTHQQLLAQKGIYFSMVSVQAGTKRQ

[5] = Half life in dog at 0.5 mg/kg, iv; assay type: ADME, organism-based, Canis lupus familiaris; settings: in vivo
[6] = Toxicity in rat assessed as sedation by measuring spontaneous locomotor activity at 100 to 300 mg/kg, po; assay type: organism-based; settings: in vivo
How it was run: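 Male rats, spontaneous locomotor activity test; oral doses 60, 100 or 300 mg/kg given 30 min before the session; plasma sampled 60 min postdose at 60 mg/kg.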

[7] = Oral bioavailability in dog at 3 mg/kg; assay type: ADME, organism-based, Canis lupus familiaris; settings: in vivo
[8] = Oral bioavailability in rat at 3 mg/kg; assay type: ADME, organism-based; settings: in vivo
[9] = molecular target: T2, Amine oxidase [flavin-containing] B (Homo sapiens, UniProt P27338); assay: Inhibition of MAO-B (unknown origin)
T2 sequence (P27338 whole entry): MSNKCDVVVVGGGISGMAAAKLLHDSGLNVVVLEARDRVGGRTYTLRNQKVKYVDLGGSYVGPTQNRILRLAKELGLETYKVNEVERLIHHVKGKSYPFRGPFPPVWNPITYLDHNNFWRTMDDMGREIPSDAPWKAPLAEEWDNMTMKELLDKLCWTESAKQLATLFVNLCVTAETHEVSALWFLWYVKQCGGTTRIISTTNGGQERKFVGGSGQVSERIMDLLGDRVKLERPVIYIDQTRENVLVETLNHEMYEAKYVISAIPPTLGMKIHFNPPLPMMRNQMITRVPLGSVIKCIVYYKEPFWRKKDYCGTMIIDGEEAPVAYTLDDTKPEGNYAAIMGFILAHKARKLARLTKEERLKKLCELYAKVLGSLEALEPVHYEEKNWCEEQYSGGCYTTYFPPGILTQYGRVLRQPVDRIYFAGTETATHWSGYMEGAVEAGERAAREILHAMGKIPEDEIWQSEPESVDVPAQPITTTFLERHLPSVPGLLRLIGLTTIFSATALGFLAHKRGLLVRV
How it was run: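 MAO-B inhibition measured in human liver microsomes, reported as pIC50.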

[10] = Aqueous solubility of compound in HCl salt : water; assay type: physicochemical
Cytochrome P450 2A6 = molecular target: T3, Cytochrome P450 2A6 (Homo sapiens, UniProt P11509); assay: Inhibition of CYP2A6 (unknown origin); assay type: ADME
T3 sequence (P11509 whole entry): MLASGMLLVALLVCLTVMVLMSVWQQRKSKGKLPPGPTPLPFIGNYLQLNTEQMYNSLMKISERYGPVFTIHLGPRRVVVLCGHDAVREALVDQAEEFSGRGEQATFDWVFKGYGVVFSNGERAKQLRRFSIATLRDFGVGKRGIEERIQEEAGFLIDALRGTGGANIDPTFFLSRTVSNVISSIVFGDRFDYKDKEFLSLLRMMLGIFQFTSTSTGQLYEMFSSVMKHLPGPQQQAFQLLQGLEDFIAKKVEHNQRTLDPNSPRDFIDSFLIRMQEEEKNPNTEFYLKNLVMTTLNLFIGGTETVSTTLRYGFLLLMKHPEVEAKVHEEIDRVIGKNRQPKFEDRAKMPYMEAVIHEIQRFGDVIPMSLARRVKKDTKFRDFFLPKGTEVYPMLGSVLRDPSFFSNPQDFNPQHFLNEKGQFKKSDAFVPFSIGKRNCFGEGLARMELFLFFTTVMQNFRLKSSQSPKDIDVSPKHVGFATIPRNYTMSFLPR

Cytochrome P450 2C19 = Cytochrome P450 2C19 (Homo sapiens, UniProt P33261); assay: Inhibition of CYP2C19 (unknown origin); assay type: ADME
Sequence of Cytochrome P450 2C19 (P33261 whole entry): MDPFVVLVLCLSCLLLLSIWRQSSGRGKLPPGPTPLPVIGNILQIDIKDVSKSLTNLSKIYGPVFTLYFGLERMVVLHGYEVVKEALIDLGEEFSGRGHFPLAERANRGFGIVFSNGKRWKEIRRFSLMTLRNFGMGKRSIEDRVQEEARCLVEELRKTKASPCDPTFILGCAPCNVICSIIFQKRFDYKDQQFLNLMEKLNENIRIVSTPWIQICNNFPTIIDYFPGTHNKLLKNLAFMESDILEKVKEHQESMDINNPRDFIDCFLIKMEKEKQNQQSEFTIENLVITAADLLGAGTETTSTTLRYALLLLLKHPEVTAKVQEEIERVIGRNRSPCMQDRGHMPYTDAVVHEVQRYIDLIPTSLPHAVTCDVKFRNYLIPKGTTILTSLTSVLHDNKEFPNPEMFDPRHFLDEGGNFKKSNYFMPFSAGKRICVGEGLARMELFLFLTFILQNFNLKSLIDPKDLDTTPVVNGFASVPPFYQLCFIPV

[11] = Total blood clearance in dog blood at 0.5 mg/kg, iv; assay type: ADME, organism-based, Canis lupus familiaris
[12] = Free plasma concentration in rat model of chronic constriction injury-induced neuropathic pain at 0.5 mg/kg, po BID administered 22 days post surgery and measured on day 8 at 0.5 hrs post-dose; assay type: ADME, organism-based; settings: in vivo
How it was run: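 Chronic constriction injury neuropathic pain model in rat; oral dosing at 0.5 or 5 mg/kg BID starting day 22; mechanical allodynia read after 6 and 8 days of dosing; gabapentin 30 mg/kg po BID as positive control. Free plasma levels sampled on day 8, 0.5 h postdose.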

Sequence of Voltage-gated inwardly rectifying potassium channel KCNH2 (Q12809 whole entry): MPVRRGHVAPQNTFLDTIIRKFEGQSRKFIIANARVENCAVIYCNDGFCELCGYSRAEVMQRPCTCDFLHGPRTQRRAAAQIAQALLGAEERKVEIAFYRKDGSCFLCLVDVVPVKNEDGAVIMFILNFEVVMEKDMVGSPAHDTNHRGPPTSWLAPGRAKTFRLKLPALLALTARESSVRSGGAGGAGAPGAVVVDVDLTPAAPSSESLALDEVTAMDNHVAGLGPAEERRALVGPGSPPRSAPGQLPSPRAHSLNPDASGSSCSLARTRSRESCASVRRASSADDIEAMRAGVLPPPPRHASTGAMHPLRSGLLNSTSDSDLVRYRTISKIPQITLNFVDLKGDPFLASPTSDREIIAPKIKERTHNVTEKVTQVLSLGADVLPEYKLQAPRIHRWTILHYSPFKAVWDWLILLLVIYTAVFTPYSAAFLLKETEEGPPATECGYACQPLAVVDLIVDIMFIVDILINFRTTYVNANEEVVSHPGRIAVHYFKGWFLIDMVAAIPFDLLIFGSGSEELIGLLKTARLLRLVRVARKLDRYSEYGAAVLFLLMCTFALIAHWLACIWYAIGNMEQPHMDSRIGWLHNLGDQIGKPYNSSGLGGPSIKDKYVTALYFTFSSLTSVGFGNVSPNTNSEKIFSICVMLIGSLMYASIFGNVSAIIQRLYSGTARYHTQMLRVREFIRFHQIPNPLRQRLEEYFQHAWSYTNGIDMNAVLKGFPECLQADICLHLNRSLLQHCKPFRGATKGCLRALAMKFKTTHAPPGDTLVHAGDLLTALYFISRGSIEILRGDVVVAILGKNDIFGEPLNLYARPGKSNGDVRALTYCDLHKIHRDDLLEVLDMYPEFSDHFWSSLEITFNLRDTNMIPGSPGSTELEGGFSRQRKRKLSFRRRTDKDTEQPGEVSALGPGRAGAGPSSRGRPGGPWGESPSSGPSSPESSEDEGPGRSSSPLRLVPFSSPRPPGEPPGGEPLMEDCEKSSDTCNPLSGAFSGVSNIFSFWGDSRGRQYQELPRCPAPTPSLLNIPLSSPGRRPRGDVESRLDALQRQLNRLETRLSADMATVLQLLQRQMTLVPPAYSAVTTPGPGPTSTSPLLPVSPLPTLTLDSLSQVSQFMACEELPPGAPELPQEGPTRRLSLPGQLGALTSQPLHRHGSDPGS

Compound: Cl.NC(=O)[C@@H]1CC[C@H](c2ccc(OCc3ccccc3F)cc2)N1 [RAXATRIGINE HYDROCHLORIDE]
- IC50 [1]: 12.6 µM
- inhibition (INH) [2]: Not Active
- Cmax [3]: 730 ng/mL
- IC50 (Cytochrome P450 2C9): > 100 µM
- inhibition (INH) [4]: Not Active
- half-life [5]: 2.2 h
- Activity [6]: Toxic
- bioavailability [7]: 57%
- bioavailability [8]: 43%
- IC50 [9]: 0.00398 µM
- solubility [10]: 16.3 mg/mL
- IC50 (Cytochrome P450 2A6): > 100 µM
- IC50 (Cytochrome P450 2C19): 79 µM
- clearance [11]: 12 mL/min/kg
- Cp(f) [12]: 1.9 ng/mL
